This passage reports MIC, MIC50 and MIC90 results from ChEMBL document CHEMBL1649298, “Correlation between vancomycin MIC values and those of other agents against gram-positive bacteria among patients with bloodstream infections caused by methicillin-resistant Staphylococcus aureus” (2009).

Converted amounts (≈) assume the structure as drawn.

Holding throughout (type): functional
The subject of test [1] is Staphylococcus aureus. Nature of the test: Antibacterial activity against methicillin-resistant Staphylococcus aureus isolated form patient blood measured after 18 to 24 hrs on day 1 isolation by Etest. Summed up:
(§1)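 MRSA bloodstream isolates came from 120 patients at a tertiary care hospital between January 2005 and May 2007. MICs were read by Etest. Each patient's isolates were grouped as day 1 (index) or post-day 1 (subsequent).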

Test [2] deals with Staphylococcus aureus. Briefly: Antibacterial activity against methicillin-resistant Staphylococcus aureus isolated form patient blood measured after 18 to 24 hrs on day 1 post isolation by Etest. The gist of the method: as §1
The test system of test [3] is Staphylococcus aureus. Briefly: microbe, parasite or virus in culture.

In the test with Staphylococcus aureus [1], `CC(=O)NC[C@H]1CN(c2ccc(N3CCOCC3)c(F)c2)C(=O)O1` [LINEZOLID] returned an MIC of 0.38 µg/mL (≈ 1.13 µM), an MIC50 of 0.75 µg/mL (≈ 2.22 µM) and an MIC90 of 1.5 µg/mL (≈ 4.45 µM). Also, in the test with Staphylococcus aureus [2], the MIC came out at 0.38 µg/mL (≈ 1.13 µM), the MIC50 worked out at 1 µg/mL (≈ 2.96 µM) and the MIC90 is 1.5 µg/mL (≈ 4.45 µM). In the test on Staphylococcus aureus [3], the MIC is 0.75 µg/mL (≈ 2.22 µM), the MIC50 turned out to be 0.75 µg/mL (≈ 2.22 µM) and the MIC90 was 1 µg/mL (≈ 2.96 µM).
On to `CCCCCCCCCC(=O)N[C@@H](Cc1c[nH]c2ccccc12)C(=O)N[C@H](CC(N)=O)C(=O)N[C@@H](CC(=O)O)C(=O)N[C@@H]1C(=O)NCC(=O)N[C@@H](CCCN)C(=O)N[C@@H](CC(=O)O)C(=O)N[C@H](C)C(=O)N[C@@H](CC(=O)O)C(=O)NCC(=O)N[C@H](CO)C(=O)N[C@@H]([C@H](C)CC(=O)O)C(=O)N[C@@H](CC(=O)c2ccccc2N)C(=O)O[C@@H]1C`, for which, in the test with Staphylococcus aureus [1], the MIC turned out to be 0.13 µg/mL (≈ 0.0802 µM), the MIC50 was 0.5 µg/mL (≈ 0.309 µM) and the MIC90 came to 0.75 µg/mL (≈ 0.463 µM). Moreover, in the test on Staphylococcus aureus [2], the MIC turned out to be 0.19 µg/mL (≈ 0.117 µM), the MIC50 amounted to 0.5 µg/mL (≈ 0.309 µM) and the MIC90 was determined as 1 µg/mL (≈ 0.617 µM). In addition, in the test on Staphylococcus aureus [3], the MIC worked out at 0.13 µg/mL (≈ 0.0802 µM), the MIC50 was found to be 0.38 µg/mL (≈ 0.234 µM) and the MIC90 amounted to 0.75 µg/mL (≈ 0.463 µM).
In the test with Staphylococcus aureus [1], `CN[C@H](CC(C)C)C(=O)N[C@H]1C(=O)N[C@@H](CC(N)=O)C(=O)N[C@H]2C(=O)N[C@H]3C(=O)N[C@H](C(=O)N[C@H](C(=O)O)c4cc(O)cc(O)c4-c4cc3ccc4O)[C@H](O)c3ccc(c(Cl)c3)Oc3cc2cc(c3O[C@@H]2O[C@H](CO)[C@@H](O)[C@H](O)[C@H]2O[C@H]2C[C@](C)(N)[C@H](O)[C@H](C)O2)Oc2ccc(cc2Cl)[C@H]1O` [VANCOMYCIN] gave an MIC50 of 1.5 µg/mL (≈ 1.04 µM) and an MIC90 of 1.5 µg/mL (≈ 1.04 µM). In the test with Staphylococcus aureus [2], this compound displayed an MIC50 of 1.5 µg/mL (≈ 1.04 µM) and an MIC90 of 2 µg/mL (≈ 1.38 µM).
With `CN(C)c1cc(NC(=O)CNC(C)(C)C)c(O)c2c1C[C@H]1C[C@H]3[C@H](N(C)C)C(O)=C(C(N)=O)C(=O)[C@@]3(O)C(O)=C1C2=O` [TIGECYCLINE], the MIC with Staphylococcus aureus [1], in the test on Staphylococcus aureus [2] and in the test on Staphylococcus aureus [3] was 0.09 µg/mL (≈ 0.154 µM) in each case. The figures for the MIC50 against Staphylococcus aureus [1], against Staphylococcus aureus [2] and with Staphylococcus aureus [3] were 0.19 µg/mL (≈ 0.324 µM), 0.19 µg/mL (≈ 0.324 µM) and 0.13 µg/mL (≈ 0.222 µM), respectively. Besides, the values for the MIC90 with Staphylococcus aureus [1], in the test on Staphylococcus aureus [2] and in the test on Staphylococcus aureus [3] were 0.25 µg/mL (≈ 0.427 µM), 0.25 µg/mL (≈ 0.427 µM) and 0.2 µg/mL (≈ 0.341 µM), respectively.
